Holding throughout (format): functional
Assay [1] is described as follows: Growth inhibition of human PC3 cells at 10 uM after 48 hrs by SRB method. The note with it: PC-3, 48 h, read-out: GI. The method, boiled down:
(§1)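 NCI 56-line primary screen at a single 10^-5 M concentration. Cells grown in RPMI 1640 with 5% FBS and 2 mM L-glutamine, plated at 5000–40,000 cells/well, then preincubated for 24 h. Exposure was 48 h at 37 °C and 5% CO2. Adherent cells were fixed with cold TCA at 10% final, suspension cells at 16%. Staining used 0.4% SRB, read at 515 nm. Results are % growth inhibition relative to control.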

The nature of assay [2]: Growth inhibition of human UO31 cells at 10 uM after 48 hrs by SRB method. The note with it: UO-31, 48 h, read-out: GI. The method, boiled down:
(§2)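 NCI 56-line screen, single-dose primary assay at 10^-5 M. Cells grown in RPMI 1640 with 5% FBS and 2 mM L-glutamine, plated at 5000–40,000 cells/well and held 24 h at 37 °C, 5% CO2 before drug addition. Compound was given from DMSO stock, exposure 48 h, then TCA fixation and SRB staining with absorbance at 515 nm. % growth is taken relative to time-zero and untreated controls.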

A short description of assay [3]: Growth inhibition of human IGROV1 cells at 10 uM after 48 hrs by SRB method. Particulars: IGROV-1, 48 h, read-out: GI. The method, boiled down:
as §1

Assay [4] is described as follows: Growth inhibition of human UACC257 cells at 10 uM after 48 hrs by SRB method. Particulars: UACC-257, 48 h, read-out: GI. The method, boiled down:
as §2

Assay [5] concerns NCI-H522. The experiment in a line: Growth inhibition of human NCI-H522 cells at 10 uM after 48 hrs by SRB method. Particulars: NCI-H522, 48 h, read-out: GI. The method, boiled down:
as §1

Assay [6] is described as follows: Growth inhibition of human HOP92 cells at 10 uM after 48 hrs by SRB method. The note with it: HOP-92, 48 h, read-out: GI. The method, boiled down: as §1
Assay [7] deals with SR. The experiment in a line: Growth inhibition of human SR cells at 10 uM after 48 hrs by SRB method. The note with it: read-out: GI. The method, boiled down: as §1
Assay [8] is described as follows: Growth inhibition of human […] cells at 10 uM after 48 hrs by SRB method. Particulars: read-out: GI. The method, boiled down:
as §1

Assay [9] can be described thus: Growth inhibition of human MOLT4 cells at 10 uM after 48 hrs by SRB method. Particulars: MOLT-4, 48 h, read-out: GI. The method, boiled down:
as §1

Assay [10] has as its system K562. The experiment in a line: Growth inhibition of human K562 cells at 10 uM after 48 hrs by SRB method. The note with it: K562, 48 h, read-out: GI. The method, boiled down:
as §1

Assay [11] in a line: Growth inhibition of human HL-60(TB) cells at 10 uM after 48 hrs by SRB method. Particulars: HL-60, 48 h, read-out: GI. The method, boiled down: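 NCI single-dose primary screen at 10^-5 M, 48 h exposure. Cells grown in RPMI 1640 with 5% FBS and 2 mM L-glutamine. Suspension cells fixed in situ with TCA (final 16%), stained with SRB, absorbance read at 515 nm. Percent growth inhibition calculated against time-zero and untreated control plates.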

The test system of assay [12] is T47D. The experiment in a line: Growth inhibition of human T47D cells at 10 uM after 48 hrs by SRB method. Particulars: read-out: GI. The method, boiled down:
as §2

The subject of assay [13] is MDA-MB-468. The experiment in a line: Growth inhibition of human MDA-MB-468 cells at 10 uM after 48 hrs by SRB method. Particulars: MDA-MB-468, 48 h, read-out: GI. The method, boiled down:
as §1

Assay [14] can be described thus: Growth inhibition of human OVCAR8 cells at 10 uM after 48 hrs by SRB method. The note with it: OVCAR-8, 48 h, read-out: GI. The method, boiled down: as §1
The subject of assay [15] is SK-MEL-5. The experiment in a line: Growth inhibition of human SK-MEL-5 cells at 10 uM after 48 hrs by SRB method. The note with it: SK-MEL-5, 48 h, read-out: GI. The method, boiled down:
as §1

Assay [16] concerns NCI-H226. The experiment in a line: Growth inhibition of human NCI-H226 cells at 10 uM after 48 hrs by SRB method. Particulars: NCI-H226, 48 h, read-out: GI. The method, boiled down:
as §1

The subject of assay [17] is MCF7. The experiment in a line: Growth inhibition of human MCF7 cells at 10 uM after 48 hrs by SRB method. The note with it: MCF7, 48 h, read-out: GI. The method, boiled down:
as §1

The nature of assay [18]: Growth inhibition of human Caki1 cells at 10 uM after 48 hrs by SRB method. Particulars: CAKI-1, 48 h, read-out: GI. The method, boiled down: as §1
Assay [19] relates to A498. The experiment in a line: Growth inhibition of human A498 cells at 10 uM after 48 hrs by SRB method. Particulars: A498, 48 h, read-out: GI. The method, boiled down: as §1
Assay [20] in a line: Growth inhibition of human UACC62 cells at 10 uM after 48 hrs by SRB method. The note with it: UACC-62, 48 h, read-out: GI. The method, boiled down: as §2
Assay [21] is described as follows: Growth inhibition of human COLO205 cells at 10 uM after 48 hrs by SRB method. Particulars: COLO 205, 48 h, read-out: GI. The method, boiled down: as §1
A short description of assay [22]: Growth inhibition of human TK10 cells at 10 uM after 48 hrs by SRB method. The note with it: TK-10, 48 h, read-out: GI. The method, boiled down: as §2
Assay [23] in a line: Growth inhibition of human HCT116 cells at 10 uM after 48 hrs by SRB method. Particulars: HCT-116, 48 h, read-out: GI. The method, boiled down: as §1
The test system of assay [24] is A549. The experiment in a line: Growth inhibition of human A549 cells at 10 uM after 48 hrs by SRB method. The note with it: A549, 48 h, read-out: GI. The method, boiled down: as §1
Assay [25] relates to CCRF-CEM. The experiment in a line: Growth inhibition of human CCRF-CEM cells at 10 uM after 48 hrs by SRB method. Particulars: read-out: GI. The method, boiled down:
as §1

Assay [26] relates to MDA-MB-231. The experiment in a line: Growth inhibition of human MDA-MB-231 cells at 10 uM after 48 hrs by SRB method. The note with it: MDA-MB-231, 48 h, read-out: GI. The method, boiled down: as §1
Assay [27] concerns NCI/ADR-RES. The experiment in a line: Growth inhibition of human NCI/ADR-RES cells at 10 uM after 48 hrs by SRB method. Particulars: read-out: GI. The method, boiled down:
as §1

A short description of assay [28]: Growth inhibition of human OVCAR3 cells at 10 uM after 48 hrs by SRB method. The note with it: OVCAR-3, 48 h, read-out: GI. The method, boiled down:
as §1

Assay [29] relates to SK-MEL-2. The experiment in a line: Growth inhibition of human SK-MEL-2 cells at 10 uM after 48 hrs by SRB method. The note with it: SK-MEL-2, 48 h, read-out: GI. The method, boiled down:
as §1

SMILES strings stand for the structures.

From ChEMBL document CHEMBL3751694, “1-Piperazinylphthalazines as potential VEGFR-2 inhibitors and anticancer agents: Synthesis and in vitro biological evaluation” (Eur J Med Chem, 2016) come the findings set out here.

For `O=C(CN1CCN(c2nnc(-c3ccccc3)c3ccccc23)CC1)Nc1ccccc1Cl`, the inhibition of growth at 10 µM worked out at 45% in [1]; 37% in assay [2]; 46% in [3]; 30% in [4]; 42% in assay [5]; 31% in assay [6]. The inhibition of growth at 10 µM in assay [7] was 36%; in [8], 48%; in [9] it was 31%; in assay [10], 33%; in assay [11], 40%; in assay [12], 58%. In assay [13], the inhibition of growth at 10 µM was 43%.
On to `O=C(CN1CCN(c2nnc(-c3ccccc3)c3ccccc23)CC1)Nc1c(Cl)cccc1Cl`, for which the inhibition of growth at 10 µM in [1] was found to be 34%; in [2], 38%; in assay [14], 35%; in [15], 44%; in [5], 34%; in assay [16], 30%. Further, the inhibition of growth at 10 µM came to 47% in [6]; 40% in assay [7]; 48% in assay [8]; 42% in assay [9]; 43% in assay [10]; 38% in assay [11]. Further, the inhibition of growth at 10 µM in assay [12] came to 60%; in [13] it was 43%.
With `COc1ccc(NC(=O)CN2CCN(c3nnc(-c4ccccc4)c4ccccc34)CC2)cc1`, the results for the inhibition of growth at 10 µM in assay [5], in assay [12] and in [13] were 30%, 55% and 37%, respectively.
As for `N#Cc1ccc(NC(=O)CN2CCN(c3nnc(-c4ccccc4)c4ccccc34)CC2)cc1`, the inhibition of growth at 10 µM in assay [17] was found to be 30%; in assay [2] it was 49%; in assay [18] it was 34%; in assay [19], 44%; in assay [20], 32%; in [4], 30%. Also, the inhibition of growth at 10 µM in [15] was 47%; in [21], 32%; in assay [5] it was 37%; in assay [6] it was 40%; in assay [7], 36%; in assay [8], 39%. Besides, the inhibition of growth at 10 µM in [9] came out at 43%; in assay [10] it was 34%; in [11] it was 30%; in assay [12], 64%; in assay [13], 50%.
In the case of `COc1ccc(-c2csc(NC(=O)CN3CCN(c4nnc(-c5ccccc5)c5ccccc45)CC3)n2)cc1`, the inhibition of growth at 10 µM in assay [1] turned out to be 47%; in assay [2], 48%; in [22] it was 32%; in [18], 33%; in assay [19] it was 43%; in assay [15], 46%. In addition, the inhibition of growth at 10 µM came out at 32% in [23]; 40% in assay [21]; 34% in assay [5]; 36% in [16]; 34% in assay [24]; 44% in assay [7]. The inhibition of growth at 10 µM stood at 50% in [8]; 62% in assay [9]; 48% in assay [10]; 40% in assay [11]; 34% in [25]; 82% in assay [12]. The inhibition of growth at 10 µM in assay [13] was 58%; in [26] it was 42%.
Take `O=C(CN1CCN(c2nnc(-c3ccccc3)c3ccccc23)CC1)Nc1cccc(C(F)(F)F)c1`: the inhibition of growth at 10 µM in assay [17] came out at 41%; in [1], 40%; in [19], 32%; in assay [20], 41%; in assay [15], 41%; in assay [5], 53%. Also, the inhibition of growth at 10 µM in assay [24] came out at 34%; in assay [7] it was 55%; in assay [8], 46%; in assay [9], 52%; in [10], 38%; in [25], 31%. Also, the inhibition of growth at 10 µM in [12] stood at 59%; in [13], 60%.
As to `O=C(CN1CCN(c2nnc(-c3ccccc3)c3ccccc23)CC1)Nc1nccs1`, the inhibition of growth at 10 µM in assay [1] was 38%; in assay [2] it was 40%; in assay [27] it was 32%; in assay [28] it was 38%; in [20], 37%; in assay [15], 36%. Further, the inhibition of growth at 10 µM in [5] came out at 41%; in [6], 35%; in [7], 31%; in assay [8], 51%; in assay [9], 39%; in assay [10] it was 36%. Also, the inhibition of growth at 10 µM in assay [11] was 38%; in assay [25], 30%; in assay [12], 64%; in assay [13], 59%.
As for `O=C(CN1CCN(c2nnc(-c3ccccc3)c3ccccc23)CC1)Nc1ccc(Cl)cc1`, the inhibition of growth at 10 µM in assay [1] came out at 32%; in assay [2], 34%; in assay [19] it was 36%; in assay [29], 33%; in assay [5], 53%; in assay [7], 40%. For the same compound, the inhibition of growth at 10 µM worked out at 40% in [8]; 41% in assay [9]; 30% in [10]; 30% in assay [11]; 57% in [12]; 53% in assay [13].
As to `O=C(CN1CCN(c2nnc(-c3ccccc3)c3ccccc23)CC1)c1ccc(Cl)cc1`, the inhibition of growth at 10 µM stood at 57% in [5]; 30% in assay [9]; 33% in assay [10]; 41% in assay [12]; 38% in assay [13].
Consider `COc1ccc(C(=O)CN2CCN(c3nnc(-c4ccccc4)c4ccccc34)CC2)cc1`, for which the inhibition of growth at 10 µM in assay [2] came out at 35%; in [5] it was 35%; in assay [8], 32%; in assay [10], 30%; in assay [12], 36%.
